Measured values from ChEMBL document CHEMBL1156235, “A novel class of antihyperlipidemic agents with low density lipoprotein receptor up-regulation via the adaptor protein autosomal recessive hypercholesterolemia” (J Med Chem, 2010).
In brackets after ≈: the same amount, converted by molar mass. Activity calls are given as the source filed them. No cut-off for these calls is given here.

What was measured:
HepG2 [1] = test: Upregulation of LDL receptor expression in human HepG2 cells assessed as DiI-LDL uptake after 19 hrs; type: functional; conditions: HepG2, 19 h
Summary of the method: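 HepG2 cells were grown 2-3 days in DMEM/F-12 with 10% FBS, then given compound in medium with 10% delipoprotein serum for 19 h at 37 °C. DiI-labelled human LDL was then added for 5 h, with 30-50-fold unlabelled LDL defining nonspecific uptake. Specific fluorescence per protein is expressed as % of control. EC25 is the concentration giving 25% up-regulation (n = 1).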

[2] = biological target: T1, Sterol O-acyltransferase 1 (Rattus norvegicus, UniProt O70536); test: Inhibition of rat macrophages ACAT
T1 sequence (O70536 whole entry): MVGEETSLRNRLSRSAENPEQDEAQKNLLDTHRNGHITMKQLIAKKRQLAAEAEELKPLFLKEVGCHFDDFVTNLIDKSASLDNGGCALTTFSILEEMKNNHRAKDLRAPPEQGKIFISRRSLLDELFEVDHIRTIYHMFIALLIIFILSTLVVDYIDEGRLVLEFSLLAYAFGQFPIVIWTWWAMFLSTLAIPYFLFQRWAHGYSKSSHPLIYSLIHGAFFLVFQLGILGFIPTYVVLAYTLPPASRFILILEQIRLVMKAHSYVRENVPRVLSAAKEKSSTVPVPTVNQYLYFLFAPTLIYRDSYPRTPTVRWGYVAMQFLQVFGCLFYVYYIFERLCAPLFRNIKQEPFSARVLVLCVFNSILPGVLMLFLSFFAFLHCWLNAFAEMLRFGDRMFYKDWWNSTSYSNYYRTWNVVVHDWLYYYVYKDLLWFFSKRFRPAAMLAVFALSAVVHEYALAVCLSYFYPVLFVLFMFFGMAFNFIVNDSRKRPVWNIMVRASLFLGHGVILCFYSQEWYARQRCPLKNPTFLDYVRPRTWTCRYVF
Summary of the method: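 ACAT was taken from rat macrophages, and inhibition was measured once (n = 1).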

[3] = Solubility in phosphate buffer at pH 7.4 by HPLC analysis; type: physicochemical
Summary of the method: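 Solubility in phosphate buffer was measured at room temperature, with the dissolved amount quantified by HPLC.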

Hamster [4] = test: Antihyperlipidemic activity in high-cholesterol diet fed po dosed hamster model assessed as reduction of plasma total cholesterol level administered qd for 7 days; type: functional, organism-based; conditions: Cricetinae
Summary of the method: (§1)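 Hamsters fed a rich diet for 1 week were dosed orally by gavage once daily for 1 week. Plasma total cholesterol and LDL-C were then measured. Values are mean ± SEM.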

HepG2 [5] = test: Increase of [125I]LDL cholesterol degradation in human HepG2 cells; type: functional, cell-based
HepG2 [6] = test: Upregulation of LDL receptor expression in human HepG2 cells at 1 uM in presence of ARH-specific siRNA; type: functional, cell-based
Hamster [7] = test: Antihyperlipidemic activity in high-cholesterol diet fed po dosed hamster model assessed as reduction of plasma total LDL cholesterol level administered qd for 7 days; type: functional, organism-based; conditions: Cricetinae; summary of the method: as §1
Hamster [8] = test: Antihyperlipidemic activity in high-cholesterol diet fed hamster model assessed as reduction of plasma total cholesterol level at 10 mg/kg, po administered qd for 7 days; type: functional, Cricetinae; design: scale not given: the % may be the effect or the level left; summary of the method: as §1
Hamster [9] = test: Antihyperlipidemic activity in high-cholesterol diet fed hamster model assessed as reduction of plasma total LDL cholesterol level at 30 mg/kg, po administered qd for 7 days; type: functional, Cricetinae; design: scale not given: the % may be the effect or the level left; summary of the method: as §1
Hamster [10] = test: Antihyperlipidemic activity in high-cholesterol diet fed hamster model assessed as reduction of plasma total cholesterol level at 30 mg/kg, po administered qd for 7 days; type: functional, Cricetinae; design: scale not given: the % may be the effect or the level left; summary of the method: as §1
Hamster [11] = test: Antihyperlipidemic activity in high-cholesterol diet fed hamster model assessed as reduction of plasma total LDL cholesterol level at 10 mg/kg, po administered qd for 7 days; type: functional, Cricetinae; design: scale not given: the % may be the effect or the level left; summary of the method: as §1
[12] = Cmax in hamster at 10 mg/kg; type: ADME, organism-based; design: dose 10 mg/kg; conditions: cricetinae, in vivo
Summary of the method: (§2)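 Male hamsters received a single oral dose of 10 mg/kg as the sodium salt, and serum drug concentration was followed over time. Values are mean ± SEM, n = 3.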

[13] = AUC (0 to 360 mins) in hamster at 10 mg/kg; type: ADME, organism-based; design: time < 6 hr, dose 10 mg/kg; conditions: cricetinae, plasma; summary of the method: as §2
Hamster [14] = test: Antihyperlipidemic activity in high-cholesterol diet fed hamster model assessed as reduction of plasma total cholesterol level at 1 mg/kg, po administered qd for 7 days; type: functional, Cricetinae; design: scale not given: the % may be the effect or the level left; summary of the method: as §1
Hamster [15] = test: Antihyperlipidemic activity in high-cholesterol diet fed hamster model assessed as reduction of plasma total LDL cholesterol level at 3 mg/kg, po administered qd for 7 days; type: functional, Cricetinae; design: scale not given: the % may be the effect or the level left; summary of the method: as §1
HepG2 [16] = test: Increase of [125I]LDL cholesterol degradation in human HepG2 cells at 1 uM; type: functional
Hamster [17] = test: Antihyperlipidemic activity in high-cholesterol diet fed hamster model assessed as reduction of plasma total cholesterol level at 3 mg/kg, po administered qd for 7 days; type: functional, Cricetinae; design: scale not given: the % may be the effect or the level left; summary of the method: as §1
HepG2 [18] = test: Increase of [125I]LDL cholesterol degradation in human HepG2 cells at 0.1 uM; type: functional
Hamster [19] = test: Antihyperlipidemic activity in high-cholesterol diet fed hamster model assessed as reduction of plasma total LDL cholesterol level at 1 mg/kg, po administered qd for 7 days; type: functional, Cricetinae; design: scale not given: the % may be the effect or the level left; summary of the method: as §1
HepG2 [20] = test: Increase of [125I]LDL cholesterol degradation in human HepG2 cells at 0.01 uM; type: functional

Compound | EC25 (HepG2 [1]) [µM] | IC50 [2] [µM] | solubility [3] [µg/mL] | also measured
COc1cccc(C2(C(=O)NS(=O)(=O)Oc3c(C(C)C)cccc3C(C)C)CCNCC2)c1 | > 10 | > 1 |  | 
COc1cccc(C2(C(=O)N(C)S(=O)(=O)Oc3c(C(C)C)cccc3C(C)C)CCN(c3ncccn3)CC2)c1 | > 10 | > 1 | < 0.3 | 
COc1cccc(C2(C(=O)NS(=O)(=O)Oc3c(C(C)C)cccc3C(C)C)CCN(c3nccc(C)n3)CC2)c1 | 0.5 | > 1 | 200 (≈ 353 µM) | 
COc1cccc(C2(C(=O)NS(=O)(=O)Oc3c(C(C)C)cccc3C(C)C)CCN(c3ncccn3)CC2)c1 [listing 1 of 2 here] |  |  |  | Activity (Hamster [4]): Dose-dependent effect; Activity (HepG2 [5]): Dose-dependent effect; Activity (HepG2 [6]): inactive; Activity (Hamster [7]): Dose-dependent effect
COc1cccc(C2(C(=O)NS(=O)(=O)Oc3c(C(C)C)cccc3C(C)C)CCN(C(=O)c3ccccc3)CC2)c1 | > 10 | > 1 |  | 
CCCc1ccccc1OS(=O)(=O)NC(=O)C1(c2cccc(OC)c2)CCN(c2ccccc2OC)CC1 | 4.07 | > 1 |  | 
COc1cccc(C2(C(=O)NS(=O)(=O)Oc3c(C(C)C)cccc3C(C)C)CCN(c3ccccc3OC)CC2)c1 [listing 1 of 2 here] |  |  |  | Activity (Hamster [4]): Dose-dependent effect; Activity (Hamster [7]): Dose-dependent effect
CC(C)c1cccc(C(C)C)c1OS(=O)(=O)NC(=O)C1(c2cccc(OCCCO)c2)CCN(c2ncccn2)CC1 | > 10 |  | > 200 | 
COc1cccc(C2(C(=O)Nc3c(C(C)C)cccc3C(C)C)CCN(c3ccccc3OC)CC2)c1 | > 10 | > 1 |  | 
CC(C)c1c(C(=O)Nc2ccccc2)c(-c2ccccc2)c(-c2ccc(F)cc2)n1CC[C@@H](O)C[C@@H](O)CC(=O)O |  |  |  | Activity (HepG2 [6]): Active
COc1cccc(C2(C(=O)NS(=O)(=O)Oc3ccccc3)CCN(c3ccccc3OC)CC2)c1 | > 10 | > 1 |  | 
COc1cccc(C2(C(=O)NS(=O)(=O)Oc3ccccc3C3CCCC3)CCN(c3ccccc3OC)CC2)c1 | 0.69 | > 1 |  | 
COc1cccc(C2(C(=O)NS(=O)(=O)Oc3c(C(C)C)cccc3C(C)C)CCN(c3ccccc3OC)CC2)c1 [listing 2 of 2 here] | 0.37 | 0.33 |  | Activity (Hamster [8]): -10%; Activity (Hamster [9]): -25%; Activity (Hamster [10]): -17%; Activity (Hamster [11]): -18%; Cmax [12]: 13 ng/mL
CCCCn1c(=O)c(NC(=O)Nc2c(C(C)C)cc(N)cc2C(C)C)c(-c2cccc(OCCCO)c2)c2cccnc21.Cl.O | 0.49 | 0.031 |  | Activity (Hamster [8]): -29%; Activity (Hamster [11]): -31%
CC(C)c1cccc(C(C)C)c1OS(=O)(=O)NC(=O)C1(c2cccc(OCCO)c2)CCN(c2ncccn2)CC1 | 1.5 |  | > 200 | 
CCCc1cnc(N2CCC(C(=O)NS(=O)(=O)Oc3c(C(C)C)cccc3C(C)C)(c3cccc(OC)c3)CC2)nc1 | > 10 | > 1 |  | 
COc1cccc(C2(C(=O)NS(=O)(=O)Oc3c(C(C)C)cccc3C(C)C)CCN(c3ncc(Br)cn3)CC2)c1 | 0.61 | > 1 | < 0.1 | 

Compound | EC25 (HepG2 [1]) [µM] | IC50 [2] [µM] | solubility [3] [µg/mL] | also measured
COc1cccc(C2(C(=O)[N-]S(=O)(=O)Oc3c(C(C)C)cccc3C(C)C)CCN(c3ncccn3)CC2)c1.[Na+] |  |  | 230 | Cmax [12]: 290 ng/mL; AUC(0-t) at 6 h [13]: 1090 ng·h/mL
COc1cccc(C2(C(=O)NS(=O)(=O)Oc3c(C(C)C)cccc3C(C)C)CCN(c3nccc(C(F)(F)F)n3)CC2)c1 | > 10 | > 1 |  | 
COc1cccc(C2(C(=O)NS(=O)(=O)Oc3c(C(C)C)cccc3C(C)C)CCN(C)CC2)c1 | > 10 | > 1 |  | 
COc1cccc(C2(C(=O)NS(=O)(=O)Oc3c(C(C)C)cccc3C(C)C)CCN(c3ncccc3OC)CC2)c1 | > 10 | > 1 |  | 
COc1cccc(C2(C(=O)[N-]S(=O)(=O)Oc3c(C(C)C)cccc3C(C)C)CCN(c3ccccc3OC)CC2)c1.[Na+] |  |  |  | Cmax [12]: 420 ng/mL; AUC(0-t) at 6 h [13]: 1160 ng·h/mL
COc1cccc(C2(C(=O)NS(=O)(=O)Oc3c(C(C)C)cccc3C(C)C)CCN(c3ncccn3)CC2)c1 [listing 2 of 2 here] | 0.047 | > 1 |  | Activity (Hamster [14]): -8%; Activity (Hamster [8]): -17%; Activity (Hamster [15]): -27%; Activity (Hamster [11]): -38%; Activity (HepG2 [16]): 140%; Activity (Hamster [17]): -12%; Activity (HepG2 [18]): 136%; Activity (Hamster [19]): -24%; Activity (HepG2 [20]): 119%
COc1cccc(C2(C(=O)NS(=O)(=O)Oc3c(C)cccc3C)CCN(c3ccccc3OC)CC2)c1 | > 10 | 0.41 |  | 
COc1cccc(C2(C(=O)NS(=O)(=O)Oc3c(C(C)C)cccc3C(C)C)CCN(c3nc4ccccc4s3)CC2)c1 | 0.26 | > 1 | 3 (≈ 4.94 µM) | 
COc1cccc(C2(C(=O)NS(=O)(=O)Nc3c(C(C)C)cccc3C(C)C)CCN(c3ccccc3OC)CC2)c1 | > 10 | > 1 |  | 
COc1cccc(C2(C(=O)NS(=O)(=O)Oc3c(C(C)C)cccc3C(C)C)CCN(c3ccccc3OC)CC2)c1.Cl |  |  |  | Cmax [12]: 300 ng/mL; AUC(0-t) at 6 h [13]: 690 ng·h/mL
CCCOc1cccc(C2(C(=O)NS(=O)(=O)Oc3c(C(C)C)cccc3C(C)C)CCN(c3ncccn3)CC2)c1 | > 10 |  | < 0.3 | 
COc1cccc(C2(C(=O)NS(=O)(=O)Oc3ccccc3C)CCN(c3ccccc3OC)CC2)c1 | 3.88 | > 1 |  | 
COc1cccc(C2(C(=O)NS(=O)(=O)Oc3c(C(C)C)cccc3C(C)C)CCN(C(C)=O)CC2)c1 | > 10 | > 1 |  | 
COc1cccc(C2(C(=O)NS(=O)(=O)Oc3c(C(C)C)cccc3C(C)C)CCN(c3ccccc3)CC2)c1 | 1.52 | > 1 | 180 (≈ 327 µM) | 
CCOc1cccc(C2(C(=O)NS(=O)(=O)Oc3c(C(C)C)cccc3C(C)C)CCN(c3ncccn3)CC2)c1 | 3.1 |  | 69 (≈ 122 µM) | 
CC(C)c1cccc(C(C)C)c1OS(=O)(=O)NC(=O)C1(c2cccc(O)c2)CCN(c2ncccn2)CC1 | > 10 |  | 200 (≈ 371 µM) | 
